The values below come from ChEMBL document CHEMBL1128642, “Discovery of an orally bioavailable NK1 receptor antagonist, (2S,3S)-(2-methoxy-5-tetrazol-1-ylbenzyl)(2-phenylpiperidin-3-yl)amine (GR203040), with potent antiemetic activity” (J Med Chem, 1995).

Data set [1] deals with Mustela putorius furo. The data set is described as follows: Compound was evaluated in vivo for its antiemetic activity in ferret, which was administered subcutaneously immediately after (0 ptt) induction of emesis. Type of data set: functional. The method in brief:
(§1)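 Adult male ferrets (1.0–1.7 kg), whole-body X-irradiation at 2 Gy over about 5 min. Antagonist given sc 90 min before irradiation or immediately after it. Retches and vomits counted. ID90 is the lowest dose giving ≥90% inhibition of emesis versus untreated irradiated controls; n per group reported.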

The next data set has as its target Substance-P receptor (Homo sapiens, UniProt P25103). The data set is described as follows: Binding affinity to Tachykinin receptor 1 stably expressed in chinese hamster ovary (CHO) cells. Type of data set: cell-based. In outline:
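Membranes from CHO cells stably expressing human NK1 receptor, grown in DMEM/F12 with 10% FCS and 4 mM glutamine. Incubated 40 min at 22 °C with 0.7–1.0 nM [3H]substance P (final) in HEPES 50 mM/3 mM MnCl2, pH 7.4, 3 µg protein.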

Another data set is filed under the species Canis familiaris. The data set is described as follows: In vitro metabolic turnover (% parent lost) after exposure to dog hepatic microsomes (hepatic first pass metabolism). It counts as functional. The settings on record: Canis lupus familiaris, Liver. In outline: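 Dog liver microsomes with an NADPH-regenerating system, shaken at 37 °C. Centrifuged, then parent compound quantified by reverse-phase HPLC with UV detection at 215 nm. Turnover (% parent lost) taken from the peak-area difference versus a control incubation lacking NADPH regeneration.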

A short description of data set [2]: Lipophilicity. Type of data set: physicochemical. The settings on record: octanol/water.
Data set [3] can be described thus: Compound was evaluated in vivo for plasma clearance in dog after intravenous dose at 2 mg/Kg. It counts as ADME, organism-based, Canis lupus familiaris. The settings on record: read-out: Clp. The method in brief: (§2)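 Beagle dogs, iv then oral crossover at 2 mg/kg with wash-out between doses. Blood drawn predose and at 0.08–8 h; plasma prepared at about 5 °C. Parent compound measured by solid-phase extraction and reversed-phase HPLC-UV. Plasma clearance taken from iv dosing; oral bioavailability F calculated from both routes.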

Data set [4] in a line: Oral bioavailability in dog. It counts as ADME, organism-based, Canis lupus familiaris. The following applies: in vivo. The method in brief:
as §2

Data set [5] has as its system Mustela putorius furo. The data set is described as follows: Compound was evaluated in vivo for its antiemetic activity in ferret, which was administered subcutaneously 90 minutes before (90 ptt) induction of emesis. Type of data set: functional. In outline:
as §1

Data set [6] in a line: Partition coefficient (logD). Type of data set: physicochemical. The following applies: octanol/water.
For data set [7], the system named is Substance-P receptor (Meriones unguiculatus). The data set is described as follows: Compound was evaluated for its ex vivo binding affinity towards substance P receptor measured 15 minutes post administration to gerbil. The following applies: Gerbillinae.
Data set [8] has as its system Mustela putorius furo. The data set is described as follows: Compound was evaluated in vivo for its antiemetic activity in ferret, which was administered subcutaneously 90 minutes before (90 ptt) induction of emesis;>80% inhibition observed. It counts as functional.

Substance-P receptor, sequence (P25103 whole entry): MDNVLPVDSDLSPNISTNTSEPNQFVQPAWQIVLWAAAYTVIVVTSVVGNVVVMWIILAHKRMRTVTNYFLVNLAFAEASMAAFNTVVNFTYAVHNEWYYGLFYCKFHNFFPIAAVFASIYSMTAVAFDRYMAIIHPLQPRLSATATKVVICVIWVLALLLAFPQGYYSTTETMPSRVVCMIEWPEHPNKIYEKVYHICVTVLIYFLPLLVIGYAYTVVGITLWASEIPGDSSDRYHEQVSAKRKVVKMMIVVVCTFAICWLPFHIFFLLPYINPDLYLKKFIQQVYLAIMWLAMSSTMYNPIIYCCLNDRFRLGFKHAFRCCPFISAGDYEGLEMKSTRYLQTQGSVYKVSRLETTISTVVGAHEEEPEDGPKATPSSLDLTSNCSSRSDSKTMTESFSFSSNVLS

Turning to `COc1ccc(-c2ccsc2)cc1CN[C@H]1CCCN[C@H]1c1ccccc1`, the ID90 in the data set with Mustela putorius furo [1] is >3 mg/kg. The inhibition constant Ki (commonly the dissociation constant of the complex between target and ligand, obtained from inhibition or displacement) on Substance-P receptor was 31.6 pM. The Metabolic turnover in the data set filed under Canis familiaris was 92%. Moreover, in [2], the logD (commonly lipophilicity at a set pH, counting ionised and neutral species) was 3.1.

For `COc1ccc(-c2ccoc2)cc1CN[C@H]1CCCN[C@H]1c1ccccc1`, the clearance in data set [3] is 45 mL/min/kg. Besides, in [4], the bioavailability (commonly dose-corrected exposure relative to a reference, in per cent) is < 10%. Besides, the ID90 in the data set with Mustela putorius furo [1] and in the data set on Mustela putorius furo [5] was 0.3 mg/kg throughout. Moreover, the inhibitory constant (Ki) on Substance-P receptor was 63.1 pM. For the same compound, in the data set listed under Canis familiaris, the Metabolic turnover amounted to 85%. Moreover, the log distribution coefficient (logD) in data set [2] is 2.5.

For `COc1ccc(-n2ncnn2)cc1CN[C@H]1CCCN[C@H]1c1ccccc1`, the ID90 in the data set with Mustela putorius furo [5] is >1 mg/kg. At Substance-P receptor, this compound had a Ki of 126 pM. The compound also displayed a log distribution coefficient (logD) in data set [6] of 0.8. Moreover, the Metabolic turnover in the data set listed under Canis familiaris came out at 65%.

In the case of `COc1ccc(SC)cc1CN[C@H]1CCCN[C@H]1c1ccccc1`, the ID90 in the data set with Mustela putorius furo [1] is 1 mg/kg. The inhibition constant (Ki) at Substance-P receptor is 79.4 pM. In the data set listed under Canis familiaris, the Metabolic turnover worked out at 94%. The same compound showed a pH-dependent lipophilicity (logD) in data set [2] of 2.

As for `COc1ccc(-n2cncn2)cc1CN[C@H]1CCCN[C@H]1c1ccccc1`, the results for the ID90 in the data set with Mustela putorius furo [1] and in the data set with Mustela putorius furo [5] were 3 mg/kg and >3 mg/kg, respectively. The inhibition constant (Ki) at Substance-P receptor is 158 pM. Further, the Metabolic turnover in the data set listed under Canis familiaris turned out to be 55%. In data set [2], this compound showed a logD of 1.2.

Turning to `COc1ccc(F)cc1CN[C@H]1CCCN[C@H]1c1ccccc1`, in the data set on Mustela putorius furo [1], the ID90 worked out at 3 mg/kg. The compound further had an inhibition constant Ki at Substance-P receptor of 158 pM. Besides, the logD in [2] amounted to 1.8.

On to `COc1ccc(-c2ccco2)cc1CN[C@H]1CCCN[C@H]1c1ccccc1`, for which the ID90 in the data set with Mustela putorius furo [5] was >3 mg/kg. At Substance-P receptor, this compound had a Ki of 501 pM. In addition, in the data set listed under Canis familiaris, the Metabolic turnover came out at 100%. Besides, in data set [2], the logD was 3.

Regarding `COc1ccc(-c2c(C)noc2C)cc1CN[C@H]1CCCN[C@H]1c1ccccc1`, in the data set with Mustela putorius furo [5], the ID90 is 1 mg/kg. The affinity at Substance-P receptor, expressed as Ki, was 50.1 pM. In addition, in the data set listed under Canis familiaris, the Metabolic turnover is 92%. In data set [2], the pH-dependent lipophilicity (logD) is 2.3.

In the case of `COc1ccc(-n2cnnn2)cc1CN[C@H]1CCCN[C@H]1c1ccccc1`, the clearance in [3] is 24 mL/min/kg. The compound also gave a bioavailability in data set [4] of 76%. Besides, the ID90 with Mustela putorius furo [1] and in the data set with Mustela putorius furo [5] was 0.1 mg/kg each time. The compound also gave a Ki on Substance-P receptor of 50.1 pM. In data set [6], the log distribution coefficient (logD) is 0.8. For the same compound, the Metabolic turnover in the data set filed under Canis familiaris worked out at 51%.

Regarding `COc1ccc(-c2nnn(C)n2)cc1CN[C@H]1CCCN[C@H]1c1ccccc1`, the ID90 with Mustela putorius furo [5] is >3 mg/kg. Also, the inhibition constant (Ki) at Substance-P receptor was 2510 pM. For the same compound, the Metabolic turnover in the data set filed under Canis familiaris turned out to be 63%. The compound also registered a pH-dependent lipophilicity (logD) in [2] of 1.4.

`COc1ccc(-c2ccncc2)cc1CN[C@H]1CCCN[C@H]1c1ccccc1` gave an ID90 in the data set with Mustela putorius furo [1] of 0.3 mg/kg. Moreover, at Substance-P receptor, the inhibitory constant (Ki) is 63.1 pM. In the data set filed under Canis familiaris, the Metabolic turnover is 98%. The same compound yielded a logD in [2] of 2.2.

Take `COc1ccc(-c2nccs2)cc1CN[C@H]1CCCN[C@H]1c1ccccc1`: in the data set with Mustela putorius furo [1], the ID90 is >3 mg/kg. In addition, the affinity on Substance-P receptor corresponds to a Ki of 794 pM. Moreover, the Metabolic turnover in the data set listed under Canis familiaris turned out to be 61%. In data set [2], this compound returned a logD of 2.3.

In the case of `COc1ccc(-c2nccn2C)cc1CN[C@H]1CCCN[C@H]1c1ccccc1`, the ID90 in the data set with Mustela putorius furo [5] is >3 mg/kg. The Ki at Substance-P receptor is 2000 pM. Further, in the data set listed under Canis familiaris, the Metabolic turnover came out at 90%. For the same compound, the pH-dependent lipophilicity (logD) in [2] worked out at 1.2.

For the compound `COc1ccc(S(C)(=O)=O)cc1CN[C@H]1CCCN[C@H]1c1ccccc1`, the 50% effective dose (ED50) (in general, the dose at which the effect has come halfway, by size or by number of responders) in [7] is > 0.3 mg/kg. Also, the clearance in [3] came to 23 mL/min/kg. The compound also yielded a bioavailability in [4] of 42%. The ID90 in the data set with Mustela putorius furo [1] and in the data set with Mustela putorius furo [5] was >10 mg/kg each time. At Substance-P receptor, the Ki is 501 pM. In the data set listed under Canis familiaris, the Metabolic turnover was determined as 25%. The logD in data set [2] amounted to 0.2.

Take `COc1ccccc1CN[C@H]1CCCN[C@H]1c1ccccc1` [CP-99994]: the clearance in data set [3] is 94 mL/min/kg. Moreover, in data set [4], the bioavailability was < 10%. Moreover, the ID90 in the data set with Mustela putorius furo [1] and with Mustela putorius furo [8] was 1 mg/kg throughout. In addition, the Metabolic turnover in the data set filed under Canis familiaris stood at 100%. Also, the log distribution coefficient (logD) in [2] was determined as 1.4.

For `COc1ccc(-c2nnnn2C)cc1CN[C@H]1CCCN[C@H]1c1ccccc1`, the ID90 in the data set on Mustela putorius furo [5] was >3 mg/kg. Also, the Ki on Substance-P receptor is 200 pM. The Metabolic turnover in the data set listed under Canis familiaris was determined as 27%. For the same compound, in [2], the log distribution coefficient (logD) worked out at 0.5.

As to `COc1ccc(Br)cc1CN[C@H]1CCCN[C@H]1c1ccccc1`, the affinity at Substance-P receptor, expressed as Ki, was 50.1 pM. Also, the Metabolic turnover in the data set listed under Canis familiaris was found to be 60%. The logD in data set [2] worked out at 2.5.

As for `COc1ccc(-c2cncnc2)cc1CN[C@H]1CCCN[C@H]1c1ccccc1`, the ID90 in the data set on Mustela putorius furo [1] is 3 mg/kg; in the data set with Mustela putorius furo [5] it was >3 mg/kg. The compound further gave an inhibitory constant (Ki) at Substance-P receptor of 158 pM. Moreover, the Metabolic turnover in the data set filed under Canis familiaris came to 36%. In [2], this compound showed a log distribution coefficient (logD) of 1.4.

With `COc1ccc(-c2c(C)nn(C)c2C)cc1CN[C@H]1CCCN[C@H]1c1ccccc1`, on Substance-P receptor, the inhibition constant (Ki) is 794 pM. Besides, in the data set filed under Canis familiaris, the Metabolic turnover worked out at 82%. This compound also yielded a pH-dependent lipophilicity (logD) in data set [2] of 2.3.
